From PubChem BioAssay
CYP2C19 inhib: human CYP2C19 inhibition | P33261 | CYP2C19 Supersomes, luciferin-H EGE luminescence, 30 min | inhibition, % at 5 µM | 96,000 tested, 21% active | AID 778;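 active = CYP2C19 inhibition above a set limit at 5 µM in the primary screen, cut at about 50% in these data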;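 note: plate controls were negative control wells for no effect and 2.5 mM tranylcypromine positive control for full effect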
Target sequence (P33261 whole entry, looked up): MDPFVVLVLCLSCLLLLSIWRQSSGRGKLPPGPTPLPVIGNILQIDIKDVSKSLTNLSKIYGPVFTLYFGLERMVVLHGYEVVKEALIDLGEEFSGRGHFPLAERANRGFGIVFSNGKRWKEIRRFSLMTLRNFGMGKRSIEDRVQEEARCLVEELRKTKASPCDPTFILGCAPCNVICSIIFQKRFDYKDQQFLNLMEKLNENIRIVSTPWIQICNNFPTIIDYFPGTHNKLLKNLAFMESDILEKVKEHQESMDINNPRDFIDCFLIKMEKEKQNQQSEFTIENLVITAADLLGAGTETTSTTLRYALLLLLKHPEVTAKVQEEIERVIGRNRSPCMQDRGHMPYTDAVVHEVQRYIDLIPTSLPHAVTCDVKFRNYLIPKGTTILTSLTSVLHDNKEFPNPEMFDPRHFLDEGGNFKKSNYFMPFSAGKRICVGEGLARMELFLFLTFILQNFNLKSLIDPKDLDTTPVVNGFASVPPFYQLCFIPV
E coli WT exp: blocks growth of wild type E. coli BW25113; OD600 absorbance; growth inhibition, % at 100 µM; 98,000 tested, 0.15% active;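 active = growth inhibition above about 50% at one test dose, limit read from the data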;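 note: growth measured after 20 h incubation at 37 °C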
Ecoli tolC: growth inhibitors of E. coli BW25113 tolC mutant; growth inhibition, % at 10 µM (by protocol); AID 573; OD615; 65,000 tested, 2.2% active;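 active = growth inhibition at or above a cutoff equal to the mean over every tested compound plus 3 SD, cut at about 60% in these data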;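 note: growth measured after 20 h incubation at 37 °C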
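System: E. coli ΔtolC::kan strain BW25113; Buffer or medium: LB broth supplemented with 50 µg/mL kanamycin; Compound: 10 µM final, single dose; Incubation: bacterial growth with compound for 20 h at 37 °C; Signal: A615 absorbance measurement; Evaluation: growth inhibition in percent.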
CYP2C9 activ: increases human cytochrome P450 2C9 activity. P11712. recombinant CYP2C9, luciferin-H conversion, luminescence; stronger effect = higher value; factor 1 = untreated enzyme, 0 = blocked. activation factor at 5 µM. 96,000 tested, 1.4% active;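 active = activation factor of 2 or more for CYP2C9 at a 5 µM dose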;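 note: 0 = sulfaphenazole-blocked wells and 1 = vehicle-only wells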
CYP2C19 act: increases human CYP2C19 enzyme activity. recombinant CYP2C19, luciferin-H EGE luminescence; stronger effect = higher value; 0 = fully inhibited enzyme, 1 = untreated enzyme. 96,000 tested, under 10 active. activation factor at 5 µM;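 active = activation factor of at least 2 at 5 µM in the primary screen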;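 note: 0 = wells with 2.5 mM tranylcypromine and 1 = vehicle-only wells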
CYP2C9 inhib: human CYP2C9 inhibition; inhibition, % at 5 µM; AID 777; CYP2C9 Supersomes, luciferin-H conversion, luminescence; 96,000 tested, 20% active;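 active = blocking of liver enzyme CYP2C9 beyond about 50% at 5 µM, limit read from the data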
Active calls of the source: *; nt = no result shown. Hits are enriched below; roughly 29% of the tested compounds scored in any of these assays.

SMILES | CYP2C19 inhib | E coli WT exp | Ecoli tolC | CYP2C9 activ | CYP2C19 act | CYP2C9 inhib
COC(=O)c1ccc(COC(=O)c2ccc(-n3cnnn3)cc2)o1 | 13.7 | -1.0 | -7.3 | 0.4 | 0.9 | 63.5*
CCOCCn1c(CN(Cc2ccccc2)Cc2ccccc2)nc2c1c(=O)n(C)c(=O)n2C | 76.4* | -17.0 | 68.0* | 0.1 | 0.2 | 94.2*
CCOc1ccc(N(C(C)C(=O)Nc2ccc(OC)cc2)S(C)(=O)=O)cc1 (stereo unspecified) | 73.8* | 5.0 | 5.1 | 0.3 | 0.3 | 72.0*
Cc1ccc(C(C)C)c(OCC(=O)Nc2ccccc2N2CCN(C)CC2)c1 | 68.9* | 11.0 | 10.1 | 0.1 | 0.3 | 86.8*
CC(CCc1ccccc1)NC(=O)CSc1nc(N)cc(N)n1 (stereo unspecified) | 56.3* | 4.0 | -8.7 | 0.8 | 0.4 | 22.3
COc1cc(C(c2sc3nc(C)nn3c2O)N2CCN(c3ccccc3)CC2)cc(OC)c1OC (stereo unspecified) | nt | -8.0 | 3.9 | nt | nt | nt
Cc1cc2ccccc2n1CCNC(=O)C1CCCCC1 | 68.5* | 7.0 | nt | 0.6 | 0.3 | 38.4
Cc1occc1C(=O)NC1CCCc2ccccc21 (stereo unspecified) | 70.9* | 6.0 | -12.8 | 0.5 | 0.3 | 47.1
O=C(CCn1c(=O)oc2ccccc21)Nc1ccccc1 | 60.7* | 9.0 | 1.5 | 1.1 | 0.4 | -5.8
O=C(c1cccc(F)c1)N1CCN(Cc2c[nH]c3ccccc23)CC1 | 36.9 | 11.0 | -1.7 | 0.9 | 0.6 | 11.7
CN1CCN(C(=O)c2cc3c(C(F)(F)F)nn(C)c3s2)CC1 | -3.2 | -4.0 | nt | 1.2 | 1 | -19.6
O=C(COC(=O)c1ccco1)Nc1ccccc1 | 57.7* | -2.0 | -3.9 | 0.8 | 0.4 | 17.5
O=c1[nH]c2ccccc2c(=O)n1Cc1ccco1 | 3.3 | 2.0 | -14.8 | 1.1 | 1 | -8.5
Cc1cc(C)cc(C(=O)N2CCCCCC2)c1 | 28.5 | -3.0 | nt | 1.4 | 0.7 | -38.2
CCCCC(=O)Nc1ccnc(-c2cccnc2)n1 | 97.8* | 4.0 | nt | 0.2 | 0 | 76.2*
Cc1cc(C(=O)OC2CCOC2=O)c2ccccc2n1 (stereo unspecified) | 8.1 | -5.0 | nt | 1 | 0.9 | 3.5
COc1cccc(C(=O)/C=C/Nc2cccc(O)c2)c1 | 91.3* | 4.0 | nt | 0.7 | 0.1 | 28.1
Cc1ccc(-n2c(C)cc(/C=N/NC(=O)c3ccncc3)c2C)c(C)c1 | 17.6 | 10.0 | nt | 0.8 | 0.8 | 21.8
Cc1cc(=O)oc(C)c1C(=O)N1CCc2c([nH]c3ccccc23)C1C(C)C (stereo unspecified) | 50.4* | 2.0 | 4.9 | 0.8 | 0.5 | 18.9
COc1ccc(NC(=O)C2CCCN2c2ccc(OC)c(OC)c2)cc1OC (stereo unspecified) | 22.2 | -1.0 | -4.7 | 0.7 | 0.8 | 32.3
CCC(c1nnnn1Cc1ccc2c(c1)OCO2)N1CCN(c2ccccc2)CC1 (stereo unspecified) | 68.3* | -11.0 | 30.3 | 0.2 | 0.3 | 81.1*
CCOc1cc(/C=C2\N=C(SC)SC2=O)cc([N+](=O)[O-])c1OC(C)=O | -2.3 | -9.0 | nt | 0.3 | 1 | 71.4*
O=C(CCCn1c(=O)c2ccccc2n(Cc2ccccc2)c1=O)NCc1ccco1 | 90.1* | 0.0 | 8.0 | 0.7 | 0.1 | 32.7
O=C(CSc1nc(N2CCCCC2)nc(N2CCCCC2)n1)N1CCN(c2ccccc2)CC1 | 76.6* | nt | 10.8 | 0.2 | 0.2 | 82.8*
O=C(CCCCn1c(=O)c2ccccc2n(Cc2ccc(F)cc2)c1=O)NCc1ccco1 | 81.4* | -9.0 | 13.6 | 0.2 | 0.2 | 84.9*
SMILES | CYP2C19 inhib | E coli WT exp | Ecoli tolC | CYP2C9 activ | CYP2C19 act | CYP2C9 inhib
Cc1ccc(C(=O)NNC(=O)C2CCCN(c3ncccn3)C2)cc1 (stereo unspecified) | 28.5 | 2.0 | nt | 0.9 | 0.7 | 9.3
COc1ccc(C(C)=O)cc1CSCCC(=O)O | 33.2 | 0.0 | -1.4 | 0.7 | 0.7 | 30.4
Cc1[nH]c2ccccc2c1C(=O)CSc1nc2ccccc2[nH]1 | 31.3 | 11.0 | nt | 1.5 | 0.7 | -54.3
COc1ccc(S(=O)(=O)N(C)CC(=O)Nc2ccccc2OC)cc1 | 73.1* | 0.0 | nt | 1.2 | 0.3 | -15.2
CC(C)n1c(CN2CCN(C)CC2)nc2c1c(=O)n(C)c(=O)n2C | nt | nt | -9.2 | nt | nt | nt
Cc1nnc(NC(=O)c2ccc3c(c2)C(=O)N(CCC(C)C)C3=O)s1 | 3.2 | -7.0 | nt | 0.9 | 1 | 8.8
COc1cccc(CNCCc2c[nH]c3ccccc23)c1OCc1ccc(F)cc1 | 26.7 | 25.0 | nt | 0.9 | 0.7 | 7.5
COc1cc(C(C(=O)NC2CCCCC2)N(Cc2cccs2)C(=O)Cc2c[nH]c3ccccc23)cc(OC)c1OC (stereo unspecified) | 73.4* | -20.0 | nt | 0.4 | 0.3 | 57.5*
COc1ccc(NC2CC(=O)NC2=O)cc1 (stereo unspecified) | -9.3 | -3.0 | -9.3 | 1 | 1.1 | -2.1
CCOc1ccc(CCNC(=O)C2CCCN(c3nnc(-n4cccc4)s3)C2)cc1OCC (stereo unspecified) | 49.4 | -15.0 | 4.0 | 0.4 | 0.5 | 60.5*
Clc1cc(CSc2ccccc2)nc(-c2ccccc2)n1 | 44.8 | -3.0 | nt | 0.5 | 0.6 | 52.9*
COc1ccc(C(C(=O)NC2CCCCC2)N(C(=O)Cc2c[nH]c3ccccc23)c2ccc(NC(C)=O)cc2)cc1OC (stereo unspecified) | 27.6 | -6.0 | nt | 0.6 | 0.7 | 35.8
CCCCCCCC1(C)NC(=O)N(c2ccccc2)N1 (stereo unspecified) | 56.8* | 15.0 | nt | 0.8 | 0.4 | 24.2
Cc1ccc(S(=O)(=O)C(CCC(=O)c2ccc(Cl)cc2)C(N)=O)cc1 (stereo unspecified) | -7.6 | -2.0 | nt | 1.6 | 1.1 | -63.1
Cc1cccc(NC(=O)CN2NS(=O)(=O)c3ccccc3C2=O)c1 | 32.8 | 7.0 | nt | 0.4 | 0.7 | 59.0*
COc1ccc(NC(=O)CC(=O)Nc2ccc(OC)cc2OC)c(OC)c1 | 34.7 | 5.0 | 11.3 | 1.4 | 0.7 | -41.0
COC(=O)c1cc2ccsc2n1CC(=O)Nc1cc(Cl)ccc1OC | 50.8* | -1.0 | 21.0 | 0.6 | 0.5 | 35.5
CC(C)NC(=S)NNC(=O)C12CC3CC(CC(C3)C1)C2 | 6.4 | 4.0 | nt | 1.1 | 0.9 | -7.2
CCOC(=O)c1c(NC(=O)CSc2n[nH]c(-c3ccco3)n2)sc(C)c1C | 36.7 | -10.0 | 44.1 | 0.1 | 0.6 | 88.3*
Cc1ccc(C(=O)NN(C)c2nc3ccccc3nc2C(F)(F)F)cc1 | 30.4 | -9.0 | nt | 1.6 | 0.7 | -62.8
CC(c1cccs1)N(C(=O)Nc1ccccc1)C1CCCCC1 (stereo unspecified) | 3.8 | 1.0 | nt | 0.5 | 1 | 46.9
Clc1ccc(SCc2cc(-c3ccccc3)on2)cc1 | 90.4* | 2.0 | nt | 1.2 | 0.1 | -19.4
Cc1ccc2nc3c(c(N)c2c1)CCN3c1ccccc1 | 68.7* | -3.0 | -7.0 | 0.7 | 0.3 | 33.4
CCOCCOCCC(C(=O)OCC)P(=O)(c1ccccc1)c1ccccc1 (stereo unspecified) | -7.1 | -7.0 | nt | 1.1 | 1.1 | -12.5
Cc1ccc2c(c1)NCCO2 | 15.7 | 0.0 | -20.8 | 1.1 | 0.8 | -8.4
CC(C)(C)c1csc(NC(=O)c2cccs2)n1 | 16.0 | -4.0 | 45.0 | 0.7 | 0.8 | 30.3
CC(C)N1C(=O)C2C(C(=O)NCc3ccccc3)C3C=CC2(O3)C1C(=O)NC(C)(C)C (stereo unspecified) | 1.5 | 0.0 | -10.1 | 0.9 | 1 | 5.5
CSc1nc(-c2ccco2)nn1S(C)(=O)=O | -13.9 | -4.0 | -19.2 | 1.3 | 1.1 | -25.5
COc1cc(/C=C(/C#N)c2nc3ccccc3[nH]2)ccc1OCC(=O)Nc1ccccc1C | 18.7 | -25.0 | nt | 0.6 | 0.8 | 42.7
